Experimental data taken from ChEMBL document CHEMBL3739417, “Synthesis and biological evaluation of novel 4,5-disubstituted 2H-1,2,3-triazoles as cis-constrained analogues of combretastatin A-4” (2015).

Experiments:
Type in all cases: functional
[1] = Growth inhibition of human HCT15 cells after 48 hrs by sulforhodamine B assay; conditions: HCT-15, 48 h
Summary of the method: (§1)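 NCI-60 panel screen by SRB assay (Rubinstein method). Percentage growth taken from optical density of SRB colour, read before and 48 hrs after exposure to compound or vehicle control. All analogues first screened at 10^-5 M. Analogues giving 60% growth inhibition at that level in at least eight lines then went to a five-concentration dose-response study.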

MDA-MB-231 = experiment: Growth inhibition of human MDA-MB-231 cells after 48 hrs by sulforhodamine B assay; conditions: MDA-MB-231, 48 h; summary of the method: as §1
[2] = Growth inhibition of human SF268 cells after 48 hrs by sulforhodamine B assay; conditions: SF-268, 48 h; summary of the method: as §1
[3] = Growth inhibition of human HCT116 cells after 48 hrs by sulforhodamine B assay; conditions: HCT-116, 48 h; summary of the method: as §1
NCI-H460 = experiment: Growth inhibition of human NCI-H460 cells after 48 hrs by sulforhodamine B assay; conditions: NCI-H460, 48 h; summary of the method: as §1
SR = experiment: Growth inhibition of human SR cells after 48 hrs by sulforhodamine B assay; summary of the method: as §1
MCF7 = experiment: Growth inhibition of human MCF7 cells after 48 hrs by sulforhodamine B assay; conditions: MCF7, 48 h; summary of the method: as §1
U-251 = experiment: Growth inhibition of human U251 cells after 48 hrs by sulforhodamine B assay; conditions: U-251, 48 h; summary of the method: as §1
[4] = Growth inhibition of human SF295 cells after 48 hrs by sulforhodamine B assay; conditions: SF-295, 48 h; summary of the method: as §1
[5] = Growth inhibition of human RPMI8226 cells after 48 hrs by sulforhodamine B assay; conditions: RPMI-8226, 48 h; summary of the method: as §1
[6] = Growth inhibition of human NCI-ADR-RES cells after 48 hrs by sulforhodamine B assay; summary of the method: as §1
[7] = Growth inhibition of human UO31 cells after 48 hrs by sulforhodamine B assay; conditions: UO-31, 48 h; summary of the method: as §1
NCI-H23 = experiment: Growth inhibition of human NCI-H23 cells after 48 hrs by sulforhodamine B assay; conditions: NCI-H23, 48 h; summary of the method: as §1
HT-29 = experiment: Growth inhibition of human HT-29 cells after 48 hrs by sulforhodamine B assay; conditions: HT-29, 48 h; summary of the method: as §1
[8] = Growth inhibition of human HOP92 cells after 48 hrs by sulforhodamine B assay; conditions: HOP-92, 48 h; summary of the method: as §1
[9] = Growth inhibition of human LOXIMVI cells after 48 hrs by sulforhodamine B assay; conditions: LOX IMVI; summary of the method: as §1
[10] = Growth inhibition of human SW620 cells after 48 hrs by sulforhodamine B assay; conditions: SW-620, 48 h; summary of the method: as §1
[11] = Growth inhibition of human HOP62 cells after 48 hrs by sulforhodamine B assay; conditions: HOP-62, 48 h; summary of the method: as §1
SK-MEL-2 = experiment: Growth inhibition of human SK-MEL-2 cells after 48 hrs by sulforhodamine B assay; conditions: SK-MEL-2, 48 h; summary of the method: as §1
786-0 = experiment: Growth inhibition of human 786-0 cells after 48 hrs by sulforhodamine B assay; conditions: 786-0, 48 h; summary of the method: as §1
[12] = Growth inhibition of human DU145 cells after 48 hrs by sulforhodamine B assay; conditions: DU-145, 48 h; summary of the method: as §1
MDA-MB-435 = experiment: Growth inhibition of human MDA-MB-435 cells after 48 hrs by sulforhodamine B assay; conditions: MDA-MB-435, 48 h
Summary of the method: (§2)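 NCI-60 sulforhodamine B screen. Compounds were first tested at a single dose of 10⁻⁵ M; hits, defined as ≥60% growth inhibition in at least eight lines, went on to a five-concentration dose–response. SRB optical density was read before and 48 h after exposure to compound or vehicle. Percentage growth was calculated from OD.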

ACHN = experiment: Growth inhibition of human ACHN cells after 48 hrs by sulforhodamine B assay; summary of the method: as §1
CAKI-1 = experiment: Growth inhibition of human CAKI-1 cells after 48 hrs by sulforhodamine B assay; conditions: CAKI-1, 48 h; summary of the method: as §1
K562 = experiment: Growth inhibition of human K562 cells after 48 hrs by sulforhodamine B assay; conditions: K562, 48 h; summary of the method: as §1
[13] = Growth inhibition of human PC3 cells after 48 hrs by sulforhodamine B assay; conditions: PC-3, 48 h; summary of the method: as §1
[14] = Growth inhibition of human SKOV3 cells after 48 hrs by sulforhodamine B assay; conditions: SK-OV-3, 48 h; summary of the method: as §1
A498 = experiment: Growth inhibition of human A498 cells after 48 hrs by sulforhodamine B assay; conditions: A498, 48 h; summary of the method: as §2
CCRF-CEM = experiment: Growth inhibition of human CCRF-CEM cells after 48 hrs by sulforhodamine B assay; summary of the method: as §1
A549 = experiment: Growth inhibition of human A549/ATCC cells after 48 hrs by sulforhodamine B assay; conditions: A549, 48 h; summary of the method: as §1
MDA-MB-468 = experiment: Growth inhibition of human MDA-MB-468 cells after 48 hrs by sulforhodamine B assay; conditions: MDA-MB-468, 48 h; summary of the method: as §1
[15] = Growth inhibition of human HCC2998 cells after 48 hrs by sulforhodamine B assay; conditions: HCC 2998, 48 h; summary of the method: as §1
KM12 = experiment: Growth inhibition of human KM12 cells after 48 hrs by sulforhodamine B assay; conditions: KM12, 48 h; summary of the method: as §1
[16] = Growth inhibition of human IGROV1 cells after 48 hrs by sulforhodamine B assay; conditions: IGROV-1, 48 h; summary of the method: as §1
[17] = Growth inhibition of human SNB75 cells after 48 hrs by sulforhodamine B assay; conditions: SNB-75, 48 h; summary of the method: as §1
[18] = Growth inhibition of human OVCAR3 cells after 48 hrs by sulforhodamine B assay; conditions: OVCAR-3, 48 h; summary of the method: as §2
SK-MEL-5 = experiment: Growth inhibition of human SK-MEL-5 cells after 48 hrs by sulforhodamine B assay; conditions: SK-MEL-5, 48 h; summary of the method: as §1
[19] = read-out: LD50 (the source's name)

`COc1cc(-c2n[nH]nc2-c2ccc3ccccc3n2)cc(OC)c1OC` showed a GI50 [1] of 37 nM, a CC50 [1, 19] of over 100000 nM and a GI50 (MDA-MB-231) of 94 nM. For the same molecule, the CC50 (MDA-MB-231; [19]) was over 100000 nM, the GI50 [2] was 503 nM and the CC50 [2, 19] was over 100000 nM. The GI50 [3] was 40 nM, the CC50 [3, 19] was over 100000 nM and the GI50 (NCI-H460) was 38 nM. It also gave a CC50 (NCI-H460; [19]) of over 100000 nM, a GI50 (SR) of 21 nM and an LC50 (concentration giving 50% net cell kill) (SR; read-out: LD50) of over 100000 nM. It also gave a GI50 (MCF7) of 27 nM, a CC50 (MCF7; [19]) of over 100000 nM and a GI50 (U-251) of 37 nM. For the same molecule, the CC50 (U-251; [19]) was over 100000 nM, the GI50 [4] was 14 nM and the CC50 [4, 19] was over 100000 nM. It also gave a GI50 [5] of 37 nM, a CC50 [5, 19] of over 100000 nM and a GI50 [6] of 23 nM. It also gave a CC50 [6, 19] of over 100000 nM, a GI50 [7] of 92 nM and an LC50 (concentration killing 50% of cells) ([7]; read-out: LD50) of over 100000 nM. For the same molecule, the GI50 (NCI-H23) was 65 nM, the LC50 (concentration giving 50% cell kill) (NCI-H23; read-out: LD50) was over 100000 nM and the GI50 (HT-29) was 214 nM. The LC50 (concentration killing 50% of cells) (HT-29; read-out: LD50) was over 100000 nM, the GI50 [8] was 99 nM and the CC50 [8, 19] was over 100000 nM. For the same molecule, the GI50 [9] was 65 nM, the CC50 [9, 19] was over 100000 nM and the GI50 [10] was 41 nM. It also gave an LD50 (concentration killing 50% of cells) [10] of over 100 µM, a GI50 [11] of 47 nM and an LC50 (concentration killing 50% of cells) ([11]; read-out: LD50) of over 100000 nM. It also gave a GI50 (SK-MEL-2) of 27 nM, a CC50 (SK-MEL-2; [19]) of over 100000 nM and a GI50 (786-0) of 43 nM. The LC50 (concentration killing 50% of cells) (786-0; read-out: LD50) was over 100000 nM, the GI50 [12] was 27 nM and the CC50 [12, 19] was over 100000 nM. For the same molecule, the GI50 (MDA-MB-435) was under 10 nM, the LC50 (concentration killing 50% of cells) (MDA-MB-435; read-out: LD50) was over 100000 nM and the GI50 (ACHN) was 81 nM. The CC50 (ACHN; [19]) was over 100000 nM, the GI50 (CAKI-1) was 43 nM and the CC50 (CAKI-1; [19]) was over 100000 nM. For the same molecule, the GI50 (K562) was 26 nM, the CC50 (K562; [19]) was over 100000 nM and the GI50 [13] was 46 nM. It also gave a CC50 [13, 19] of over 100000 nM, a GI50 [14] of 75 nM and an LC50 (concentration killing 50% of cells) ([14]; read-out: LD50) of over 100000 nM. It also gave a GI50 (A498) of 33 nM, an LC50 (50% net cell kill) (A498; read-out: LD50) of over 100000 nM and a GI50 (CCRF-CEM) of 37 nM. It also gave an LC50 (concentration killing 50% of cells) (CCRF-CEM; read-out: LD50) of over 100000 nM, a GI50 (A549) of 54 nM and a CC50 (A549; [19]) of over 100000 nM. For the same molecule, the GI50 (MDA-MB-468) was 35 nM, the CC50 (MDA-MB-468; [19]) was over 100000 nM and the GI50 [15] was 230 nM. For the same molecule, the CC50 [15, 19] was over 100000 nM, the GI50 (KM12) was 35 nM and the LC50 (concentration killing 50% of cells) (KM12; read-out: LD50) was over 100000 nM. The GI50 [16] was 65 nM, the CC50 [16, 19] was over 100000 nM and the GI50 [17] was 16 nM. It also gave a CC50 [17, 19] of over 100000 nM, a GI50 [18] of 11 nM and an LC50 (concentration giving 50% net cell kill) ([18]; read-out: LD50) of over 100000 nM. For the same molecule, the GI50 (SK-MEL-5) was 13 nM and the CC50 (SK-MEL-5; [19]) was over 100000 nM.
